# Measurements from PubChem BioAssay.
# Some of the results follow. Values without a mark were called inactive. The source made the active and inactive calls.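 The calls were made as follows, unless noted: active = mean of duplicate thallium-flux fluorescence ratios in parental host cells more than 5 SD below the buffer control mean (cut at about 0.38 in these data); inactive = the rest.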
# Experiments:
# [1] = target: Potassium voltage-gated channel subfamily KQT member 1 (Homo sapiens) (UniProt P51787); experiment: blockers of human KCNQ1 channel – cell-based, Tl flux, duplicate, confirmation (AID 588353;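 active = primary screen active, with duplicate mean exceeding buffer control mean plus 3 SD of buffer wells, cut at about 28% in these data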;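 also: 0% = buffer control ratio and 100% = XE991 inhibitor control ratio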); settings: KCNQ1 cell line, FluxOR thallium flux fluorescence, at 10 µM, active compounds read high
# Sequence of Potassium voltage-gated channel subfamily KQT member 1 (Homo sapiens) (P51787 whole entry, looked up): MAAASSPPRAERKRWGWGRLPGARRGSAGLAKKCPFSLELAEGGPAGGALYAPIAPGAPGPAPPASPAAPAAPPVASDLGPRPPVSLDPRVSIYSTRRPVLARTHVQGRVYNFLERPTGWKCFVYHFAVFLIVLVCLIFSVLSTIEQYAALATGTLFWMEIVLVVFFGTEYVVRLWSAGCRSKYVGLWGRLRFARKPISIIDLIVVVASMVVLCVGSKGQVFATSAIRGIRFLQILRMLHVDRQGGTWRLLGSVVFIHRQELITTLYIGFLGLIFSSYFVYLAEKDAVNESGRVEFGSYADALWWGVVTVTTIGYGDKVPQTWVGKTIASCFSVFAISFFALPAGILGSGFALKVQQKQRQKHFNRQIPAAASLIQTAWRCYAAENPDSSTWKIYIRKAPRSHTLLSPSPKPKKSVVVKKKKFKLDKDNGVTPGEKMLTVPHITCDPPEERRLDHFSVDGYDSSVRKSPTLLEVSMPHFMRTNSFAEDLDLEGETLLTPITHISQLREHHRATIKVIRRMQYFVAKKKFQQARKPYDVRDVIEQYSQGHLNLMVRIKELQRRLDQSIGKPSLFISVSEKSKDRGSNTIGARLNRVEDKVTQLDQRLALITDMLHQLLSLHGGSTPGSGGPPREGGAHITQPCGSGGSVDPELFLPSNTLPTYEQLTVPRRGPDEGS
# Procedure, shortened: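 Material: KCNQ1 CHO cells; also added: Thallium-potassium depolarizing stimulus buffer; timing: dye loading 90 min, compound 20 min, both room temperature; signal: FluxOR thallium flux fluorescence, 10 s baseline plus 110 s; evaluation: percent inhibition relative to buffer and XE991; benchmarks: buffer and XE991; repeats: duplicates, mean used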
# [2] = nonspecific activity in CHO-K1 cells without KCNQ1 – parental CHO cells, Tl flux, counter-screen for KCNQ1 inhibitor project (AID 588366); settings: parental CHO-K1, FluxOR thallium flux fluorescence ratio; at 10 µM; active compounds read low; zero means no signal rise above baseline;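 also: ratio is peak minus minimum fluorescence divided by baseline fluorescence; actives read low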
# Procedure, shortened: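 Assay system: CHO-K1 parental line without KCNQ1; Control set: buffer-only controls; Detection: kinetic Tl+ flux fluorescence with FluxOR dye; Schedule: FluxOR dye loading 90 min, compound exposure 20 min, room temperature.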
# [3] = target: Potassium voltage-gated channel subfamily E member 1 (Homo sapiens) + Potassium voltage-gated channel subfamily KQT member 1 (Homo sapiens) (UniProt P15382+P51787); experiment: block of human IKs channel complex – CHO-K1 cells, thallium flux, FluxOR, selectivity assay for KCNQ1 inhibitor project (AID 652147;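 active = mean percent inhibition of duplicate wells above the buffer-only control mean plus 3 SD of those controls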;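 as to inhibition: 0% = buffer only wells and 100% = XE-991 inhibitor control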); settings: KCNQ1/KCNE1 cells, FluxOR thallium flux fluorescence, at 10 µM; active compounds read high
# Sequence of Potassium voltage-gated channel subfamily E member 1 (Homo sapiens) + Potassium voltage-gated channel subfamily KQT member 1 (Homo sapiens) (P51787 whole entry, looked up): as the sequence (P51787 whole entry, looked up) above
# Procedure, shortened: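 System – KCNQ1/KCNE1 cells · Also added – depolarizing thallium/potassium stimulus, 5x stock with 12.5 mM Tl2SO4 and K2SO4 · Incubation – dye 90 min and compound 20 min at room temperature · Signal – kinetic FluxOR thallium-sensitive fluorescence, 1 Hz sampling, 150 s post-stimulus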
# [4] = target: Potassium voltage-gated channel subfamily KQT member 2 (Rattus norvegicus) (UniProt O88943); experiment: block of rat KCNQ2 potassium channel – cell-based, selectivity assay for KCNQ1 inhibitor project (AID 651746;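 active = mean percent inhibition of the KCNQ2 thallium signal more than 5 SD above the buffer-only control wells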;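 as to inhibition: 0% = buffer control wells and 100% = XE-991 inhibitor control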); settings: KCNQ2 cells, FluxOR thallium flux fluorescence, at 10 µM; active compounds read high
# Sequence of Potassium voltage-gated channel subfamily KQT member 2 (Rattus norvegicus) (O88943 whole entry, looked up): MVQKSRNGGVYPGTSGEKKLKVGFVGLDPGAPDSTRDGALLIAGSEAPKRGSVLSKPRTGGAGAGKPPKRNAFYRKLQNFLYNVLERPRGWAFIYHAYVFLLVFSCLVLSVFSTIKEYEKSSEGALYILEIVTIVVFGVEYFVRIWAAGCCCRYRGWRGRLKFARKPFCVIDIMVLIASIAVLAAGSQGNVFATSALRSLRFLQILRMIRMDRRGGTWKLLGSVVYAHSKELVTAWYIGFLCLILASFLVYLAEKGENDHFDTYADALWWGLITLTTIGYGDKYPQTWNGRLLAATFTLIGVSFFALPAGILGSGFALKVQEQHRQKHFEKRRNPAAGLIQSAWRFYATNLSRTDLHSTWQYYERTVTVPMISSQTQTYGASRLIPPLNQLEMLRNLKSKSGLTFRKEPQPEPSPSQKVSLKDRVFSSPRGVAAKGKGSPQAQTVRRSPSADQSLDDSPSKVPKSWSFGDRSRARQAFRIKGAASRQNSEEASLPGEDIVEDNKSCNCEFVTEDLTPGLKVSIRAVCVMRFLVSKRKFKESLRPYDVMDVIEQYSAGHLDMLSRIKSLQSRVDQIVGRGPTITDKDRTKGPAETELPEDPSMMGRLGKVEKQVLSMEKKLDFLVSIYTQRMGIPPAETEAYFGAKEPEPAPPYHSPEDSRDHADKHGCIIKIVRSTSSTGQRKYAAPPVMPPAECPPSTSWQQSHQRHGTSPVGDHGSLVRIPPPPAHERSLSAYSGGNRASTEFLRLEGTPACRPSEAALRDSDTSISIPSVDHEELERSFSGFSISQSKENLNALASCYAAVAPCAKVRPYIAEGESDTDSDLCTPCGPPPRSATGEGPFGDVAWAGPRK
Structure (SMILES),inhibition [1],fluorescence ratio (Tl flux) [2],inhibition [3],inhibition [4],outcome [4],outcome [3]
Cc1ccccc1OCC(=O)Nc1ccc(N2CCN(C(=O)C(C)C)CC2)c(Cl)c1,57.5% (active),0.503,51% (active),–,–,–
CC(C(=O)NCC1CCCCC1)N(C)Cc1cccc(Cl)c1 (stereo not drawn),62% (active),0.435,84% (active),76% (active),–,–
CCOc1ccc(CN2CCN(Cc3c[nH]c4ccccc34)CC2)cc1,"0% [the number is a placeholder, only the call stands]",0.441,40% (active),–,inactive,–
Oc1ccc2ccc3cccc[n+]3c2c1,–,0.012 (active),–,–,inactive,inactive
FC(F)Oc1ccc(NC(=S)NCc2ccco2)cc1Cl,56.5% (active),0.494,38% (active),–,inactive,–
